# Reference: ChEMBL document CHEMBL1123566, “Synthesis and cardiac electrophysiological activity of 2- and 3-[(substituted phenyl)alkyl]quinuclidines. Structure-activity relationships” (1987)
# Where “and” joins values, the source holds several entries; their conditions need not be identical. Identical values can stand only once.
# Legend:
# Canis familiaris [1] = assay: Heart rate was determined by intraduodenal administration of 10 mg/kg (low dose) of compound in anesthetized dogs. Value was reported for experiment 2; type: functional, Canis lupus familiaris
# In short: (§1)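 Anesthetized dogs; compound given intraduodenally, generally as two doses, the second a cumulative (high) dose. LV functional refractory period and conduction time measured 15, 30 and 45 min after dosing; heart rate and blood pressure measured during nonpacing intervals. Values are % change from control, given per individual animal. Active if FRP or CT prolonged by ≥12%.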
# Canis familiaris [2] = organism: Canis familiaris; assay: In vitro electrophysiological evaluation in canine cardiac ventricular muscle reported as maximum % change for functional refractory period (FRP) at 0.1-30 uM concentration range; concentration at which it occurred is 1 uM.; design: species or system Canis lupus familiaris, Muscle tissue
# In short: (§2)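 Canine right ventricle and papillary muscle strips in oxygenated Tyrode's solution, fitted with stimulating and recording electrodes. The extra-stimulus conduction-interval method was adapted for in vitro use. FRP and CT were read from a conduction-interval curve before and after various compound concentrations, and expressed as percent change from control. Compounds were taken from 10 mM deionized-water stock into Tyrode's. Each strip was used once as its own control.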
# Canis familiaris [3] = organism: Canis familiaris; assay: In vitro electrophysiological evaluation in canine cardiac ventricular muscle reported as % change for conduction time(CT) at 10 uM at 0.1-30 uM concentration range; Minimal (<10% decrease or increase in CT).; type: functional, Canis lupus familiaris, Muscle tissue
# Canis familiaris [4] = assay: Heart rate was determined by intraduodenal administration of 30 mg/kg (high dose) of compound in anesthetized dogs. Value was reported for experiment 1; type: functional, Canis lupus familiaris; in short: as §1
# Canis familiaris [5] = assay: Mean arterial blood pressure was determined by intraduodenal administration of 10 mg/kg (low dose)of compound in anesthetized dogs. Value was reported for experiment 1; type: functional, Canis lupus familiaris
# Canis familiaris [6] = assay: Conduction time was determined by intraduodenal administration of 10 mg/kg (low dose) of compound in anesthetized dogs. Value was reported for experiment 1; type: functional, Canis lupus familiaris; in short: as §1
# Canis familiaris [7] = assay: Heart rate was determined by intraduodenal administration of 10 mg/kg (low dose) of compound in anesthetized dogs. Value was reported for experiment 1; type: functional, Canis lupus familiaris; in short: as §1
# Canis familiaris [8] = assay: Mean arterial blood pressure was determined by intraduodenal administration of 30 mg/kg (high dose) of compound in anesthetized dogs. Value was reported for experiment 2; type: functional, Canis lupus familiaris
# Canis familiaris [9] = organism: Canis familiaris; assay: In vitro electrophysiological evaluation in canine cardiac ventricular muscle reported as maximum % change for conduction time(CT) at 0.1-30 uM concentration range; Minimal (<10% decrease or increase in CT).; type: functional, Canis lupus familiaris, Muscle tissue; in short: as §2
# Canis familiaris [10] = organism: Canis familiaris; assay: In vitro electrophysiological evaluation in canine cardiac Purkinje fibres reported as percent change Vmax at 10 uM at concentration range of 0.1-30 uM; Minimal (<10% decrease or increase in V max).; type: functional, organism-based; settings: Canis lupus familiaris, Purkinje fiber
# In short: (§3)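 Canine cardiac Purkinje fibres, intracellular microelectrode recording, paced at a basic cycle length of 1 s. APD95 and Vmax read simultaneously. Compound: 10 mM stock in deionized water, diluted into Tyrode's solution, tested over the stated concentration range. Each fibre used once as its own control. Result is % change from control, given at 10 µM or as the maximum with its concentration. M = <10% decrease or an increase in Vmax.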
# Canis familiaris [11] = assay: Conduction time was determined by intraduodenal administration of 10 mg/kg (low dose)of compound in anesthetized dogs. Value was reported for experiment 2; type: functional, Canis lupus familiaris; in short: as §1
# Canis familiaris [12] = assay: Conduction time was determined by intraduodenal administration of 30 mg/kg (high dose)of compound in anesthetized dogs. Value was reported for experiment 2; type: functional, Canis lupus familiaris; in short: as §1
# Canis familiaris [13] = organism: Canis familiaris; assay: In vitro electrophysiological activity in canine cardiac occurred is 1 uM; type: functional, Canis lupus familiaris, Heart
# Canis familiaris [14] = assay: Mean arterial blood pressure was determined by intraduodenal administration of 30 mg/kg (high dose) of compound in anesthetized dogs. Value was reported for experiment 1; type: functional, Canis lupus familiaris
# Canis familiaris [15] = assay: Conduction time was determined by intraduodenal administration of 30 mg/kg (high dose) of compound in anesthetized dogs. Value was reported for experiment 1; type: functional, Canis lupus familiaris; in short: as §1
# Canis familiaris [16] = assay: Mean arterial blood pressure was determined by intraduodenal administration of 10 mg/kg (low dose)of compound in anesthetized dogs. Value was reported for experiment 2; type: functional, Canis lupus familiaris
# Canis familiaris [17] = organism: Canis familiaris; assay: In vitro electrophysiological evaluation in canine cardiac ventricular muscle reported as maximum % change for functional refractory period (FRP) at 0.1-10 uM concentration range; concentration at which it occurred is 1 uM.; design: species or system Canis lupus familiaris, Muscle tissue; in short: as §2
# Canis familiaris [18] = assay: Left ventricular refractory period was determined by intraduodenal administration of 30 mg/kg (high dose) of compound in anesthetized dogs. Value was reported for experiment 2; type: functional, Canis lupus familiaris, Cardiac ventricle
# In short: (§4)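 Anesthetized dogs received two intraduodenal doses, the second cumulative (low dose/high dose). Left ventricular FRP and CT were measured 15, 30 and 45 min after dosing. Heart rate and mean blood pressure were taken during nonpacing intervals. Values are percent change from control. The vehicle was 5% dextrose in water/tragacanth. Activity was defined as ≥12% prolongation of FRP or CT.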
# Canis familiaris [19] = organism: Canis familiaris; assay: In vitro electrophysiological evaluation in canine cardiac ventricular muscle reported as % change for the functional refractory period (FRP) at 10 uM at concentration range of 0.1-10 uM; design: species or system Canis lupus familiaris, Muscle tissue; in short: as §2
# Canis familiaris [20] = assay: Left ventricular refractory period was determined by intraduodenal administration of 30 mg/kg (high dose) of compound in anesthetized dogs. Value was reported for experiment 1; type: functional, Canis lupus familiaris, Cardiac ventricle; in short: as §4
# Canis familiaris [21] = organism: Canis familiaris; assay: In vitro electrophysiological evaluation in canine cardiac ventricular muscle reported as maximum % change for functional refractory period (FRP) at 0.1-30 uM concentration range; concentration at which it occurred is 30 uM.; design: species or system Canis lupus familiaris, Muscle tissue; in short: as §2
# Canis familiaris [22] = organism: Canis familiaris; assay: In vitro electrophysiological evaluation in canine cardiac occurred is 30 uM; type: functional; settings: Canis lupus familiaris; Heart
# Canis familiaris [23] = assay: Left ventricular refractory period was determined by intraduodenal administration of 10 mg/kg (low dose) of compound in anesthetized dogs. Value was reported for experiment 2; type: functional, Canis lupus familiaris, Cardiac ventricle; in short: as §4
# Canis familiaris [24] = organism: Canis familiaris; assay: In vitro electrophysiological evaluation in canine cardiac Purkinje fibres reported as percent change Vmax at 10 uM at concentration range of 0.1-30 uM; type: functional; settings: Canis lupus familiaris, Purkinje fiber; in short: as §3
# Canis familiaris [25] = assay: Left ventricular refractory period was determined by intraduodenal administration of 10 mg/kg (low dose) of compound in anesthetized dogs. Value was reported for experiment 1; type: functional, Canis lupus familiaris, Cardiac ventricle; in short: as §4
# Canis familiaris [26] = organism: Canis familiaris; assay: In vitro electrophysiological evaluation in canine cardiac ventricular muscle reported as % change for conduction time(CT) at 10 uM at 0.1-10 uM concentration range; Minimal (<10% decrease or increase in CT).; type: functional, Canis lupus familiaris, Muscle tissue
# Canis familiaris [27] = organism: Canis familiaris; assay: In vitro electrophysiological evaluation in canine cardiac ventricular muscle reported as maximum % change for conduction time(CT) at 0.1-10 uM concentration range; Minimal (<10% decrease or increase in CT).; type: functional, Canis lupus familiaris, Muscle tissue; in short: as §2
# Canis familiaris [28] = organism: Canis familiaris; assay: In vitro electrophysiological evaluation in canine cardiac Purkinje fibres reported as % change for action potential duration at 10 uM at 0.1-30 uM concentration range; type: functional, Canis lupus familiaris, Purkinje fiber; in short: as §3
# Canis familiaris [29] = organism: Canis familiaris; assay: In vitro electrophysiological evaluation in canine cardiac ventricular muscle reported as % change for the functional refractory period (FRP) at 10 uM at concentration range of 0.1-30 uM; design: species or system Canis lupus familiaris, Muscle tissue; in short: as §2
# Canis familiaris [30] = assay: Heart rate was determined by intraduodenal administration of 30 mg/kg (high dose) of compound in anesthetized dogs. Value was reported for experiment 2; type: functional, Canis lupus familiaris; in short: as §1
# Canis familiaris [31] = organism: Canis familiaris; assay: In vitro electrophysiological evaluation in canine cardiac Purkinje fibres reported as % change for action potential duration at a concentration of 10 uM; type: functional, Canis lupus familiaris, Purkinje fiber; in short: as §3
# Canis familiaris [32] = organism: Canis familiaris; assay: In vitro electrophysiological activity in canine cardiac occurred is 10 uM.; type: functional, Canis lupus familiaris, Heart
# Canis familiaris [33] = organism: Canis familiaris; assay: In vitro electrophysiological activity in canine cardiac occurred is 100 uM.; type: functional, Canis lupus familiaris, Heart
# Canis familiaris [34] = organism: Canis familiaris; assay: In vitro electrophysiological evaluation in canine cardiac ventricular muscle reported as % change for the functional refractory period (FRP) at 10 uM at concentration range of 0.1-100 uM; design: species or system Canis lupus familiaris, Muscle tissue; in short: as §2
# Canis familiaris [35] = organism: Canis familiaris; assay: In vitro electrophysiological evaluation in canine cardiac ventricular muscle reported as % change for the functional refractory period (FRP) at 10 uM at concentration range of 1-100 uM; design: species or system Canis lupus familiaris, Muscle tissue; in short: as §2
# Canis familiaris [36] = organism: Canis familiaris; assay: In vitro electrophysiological evaluation in canine cardiac ventricular muscle reported as % change for conduction time(CT) at 10 uM at 1-100 uM concentration range; Minimal (<10% decrease or increase in CT).; type: functional, Canis lupus familiaris, Muscle tissue
# Canis familiaris [37] = organism: Canis familiaris; assay: In vitro electrophysiological evaluation in canine cardiac ventricular muscle reported as maximum % change for conduction time(CT) at 1-100 uM concentration range; concentration at which it occurred is 100 uM; type: functional, Canis lupus familiaris, Muscle tissue; in short: as §2
# Canis familiaris [38] = organism: Canis familiaris; assay: In vitro electrophysiological evaluation in canine cardiac ventricular muscle reported as maximum % change for conduction time(CT) at 0.1-100 uM concentration range; Minimal (<10% decrease or increase in CT).; type: functional, Canis lupus familiaris, Muscle tissue; in short: as §2
# Canis familiaris [39] = organism: Canis familiaris; assay: In vitro electrophysiological evaluation in canine cardiac ventricular muscle reported as maximum % change for functional refractory period (FRP) at 1-100 uM concentration range; concentration at which it occurred is 100 uM; design: species or system Canis lupus familiaris, Muscle tissue; in short: as §2
# Canis familiaris [40] = organism: Canis familiaris; assay: In vitro electrophysiological evaluation in canine cardiac Purkinje fibres reported as % change for action potential duration at 10 uM at 1-100 uM concentration range; type: functional, Canis lupus familiaris, Purkinje fiber; in short: as §3
# Canis familiaris [41] = organism: Canis familiaris; assay: In vitro electrophysiological evaluation in canine cardiac occurred is 100 uM; type: functional; settings: Canis lupus familiaris; Heart
# Canis familiaris [42] = organism: Canis familiaris; assay: In vitro electrophysiological evaluation in canine cardiac ventricular muscle reported as maximum % change for functional refractory period (FRP) at 0.1-100 uM concentration range; concentration at which it occurred is 100 uM; design: species or system Canis lupus familiaris, Muscle tissue; in short: as §2
# Canis familiaris [43] = organism: Canis familiaris; assay: In vitro electrophysiological evaluation in canine cardiac ventricular muscle reported as maximum % change for conduction time(CT) at 0.1-100 uM concentration range; concentration at which it occurred is 100 uM; type: functional, Canis lupus familiaris, Muscle tissue; in short: as §2
# Canis familiaris [44] = organism: Canis familiaris; assay: In vitro electrophysiological evaluation in canine cardiac Purkinje fibres reported as percent change Vmax at 10 uM at concentration range of 1-100 uM; type: functional; settings: Canis lupus familiaris, Purkinje fiber; in short: as §3
# Canis familiaris [45] = organism: Canis familiaris; assay: In vitro electrophysiological evaluation in canine cardiac ventricular muscle reported as % change for conduction time(CT) at 10 uM at 0.1-100 uM concentration range; Minimal (<10% decrease or increase in CT).; type: functional, Canis lupus familiaris, Muscle tissue
structure (smiles),measurement,setting,value
Cl.O=C(CCC1C(=O)C2CCN1CC2)c1ccc(Cl)cc1 (stereo unspecified),HR,Canis familiaris [1],-15%
same,FRP,Canis familiaris [2],15%
same,CT,Canis familiaris [3],<10%
same,HR,Canis familiaris [4],-18%
same,Mean blood pressure,Canis familiaris [5],-5%
same,CT,Canis familiaris [6],5%
same,HR,Canis familiaris [7],-13%
same,Mean blood pressure,Canis familiaris [8],23%
same,CT,Canis familiaris [9],<10%
same,Vmax,Canis familiaris [10],< 10%
same,CT,Canis familiaris [11],4%
same,CT,Canis familiaris [12],13%
same,APD95,Canis familiaris [13],14% and 12%
same,Mean blood pressure,Canis familiaris [14],0%
same,CT,Canis familiaris [15],14%
same,Mean blood pressure,Canis familiaris [16],18%
same,FRP,Canis familiaris [17],22%
same,LV FRP,Canis familiaris [18],6%
same,FRP,Canis familiaris [19],17%
same,LV FRP,Canis familiaris [20],15%
same,FRP,Canis familiaris [21],-9%
same,Vmax,Canis familiaris [22],-26% and -18%
same,LV FRP,Canis familiaris [23],12%
same,Vmax,Canis familiaris [24],-10%
same,LV FRP,Canis familiaris [25],15%
same,CT,Canis familiaris [26],<10%
same,CT,Canis familiaris [27],<10%
same,APD95,Canis familiaris [28],5%
same,FRP,Canis familiaris [29],10%
same,HR,Canis familiaris [30],-21%
same,APD95,Canis familiaris [31],13%
CCOC(=O)C(CC1C(=O)C2CCN1CC2)C(=O)c1ccc(Cl)c(NS(C)(=O)=O)c1.Cl (stereo unspecified),APD95,Canis familiaris [32],9%
same,APD95,Canis familiaris [33],-16%
same,FRP,Canis familiaris [34],5% and -7% and 6%
same,FRP,Canis familiaris [35],10%
same,CT,Canis familiaris [36],<10%
same,CT,Canis familiaris [37],14%
same,CT,Canis familiaris [38],<10%
same,FRP,Canis familiaris [39],15%
same,APD95,Canis familiaris [40],-4%
same,Vmax,Canis familiaris [41],-19% and -21%
same,FRP,Canis familiaris [42],12% and 5% and 14%
same,CT,Canis familiaris [43],12%
same,Vmax,Canis familiaris [44],-11% and -10%
same,CT,Canis familiaris [45],<10%
same,APD95,Canis familiaris [31],9%
